# Experimental data taken from PMC3744103 (Molecular cancer therapeutics, 2013).
# Values joined by “and” are separate entries in the source; they are usually repeats but may differ in a detail not shown here. Equal entries are not always repeated.
# Key:
# UMUC3 cells [1] = assay: Anchorage-independent growth assay; assay type: cell-based, human; details: UMUC3 in soft agar, concentration-dependent, as low as 5 μM, P<0.01
# How it was run: (§1)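 UMUC3 cells (DMEM, 10% FBS; stable GFP or GFP-Cyclin D1 transfectants made by co-transfection with pSuper vector) were seeded at 1×10^4 per well in 0.33% soft agar in 10% FBS BME, with or without test compound, over a 0.5% agar bottom layer. Vehicle was 0.1% DMSO. Cultures were kept at 37°C, 5% CO2 for 21 days. Colonies over 32 cells were counted by microscope as colonies per 10,000 seeded cells (mean±SD, 3 experiments).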
# Cl41 cells = assay: Cell viability, ATPase activity assay; assay type: cell-based, mouse; details: normal Cl41 cells, ISO 5–60 μM, 48 h
# [2] = system: Cyclin D1 protein expression in RT112 cells; assay: Western blotting of Cyclin D1; assay type: cell-based, human
# [3] = ISO pharmacokinetics in mouse serum, LC/MS/MS; assay type: in vivo, mice; details: for Caverage ± SD, serum ISO concentration: mouse serum, 150 mg/kg gastric gavage, n=3
# How it was run: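 Male […] mice (20–25 g, 30 total) received 150 mg/kg by gastric gavage; three were killed per time point from 0.033 to 4 h. Serum (centrifuged 4000 rpm, 30 min; stored −20 °C) extracted with methanol, filtered 0.45 μm and run on LC/MS/MS: negative ESI, MRM, m/z 257.0/241.1, naringenin 271.1/151.1. Parameters derived by non-compartmental analysis.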
# [4] = system: Cyclin D1 protein expression in Cl41 cells; assay: Western blotting of Cyclin D1; assay type: cell-based, mouse; details: normal Cl41 cell line, 24h
# [5] = system: SP1 binding to Cyclin D1 promoter in UMUC3 cells; assay: ChIP assay; assay type: cell-based, human; details: UMUC3, ISO 5 μM, 12 hours
# How it was run: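 Chromatin immunoprecipitation (EZ-ChIP kit) on UMUC3 cells left untreated or given 5 μM test compound for 12 h. Precipitated DNA amplified by PCR with primers covering the SP1-binding region −92 to +27 of the human Cyclin D1 promoter.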
# UMUC3 cells [6] = assay: Cell viability, ATPase activity assay; assay type: cell-based, human
# How it was run: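 Cells exposed for 48 h to varying concentrations of test compound, with 0.1% DMSO as vehicle control. Viability read by an ATPase-based assay in three independent experiments. UMUC3 kept in DMEM with 10% FBS at 37 °C and 5% CO2. IC50 given with n=3.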
# [7] = system: endogenous Cyclin D1 and exogenous GFP-Cyclin D1 in UMUC3 transfectants; assay: Western blotting in stable transfectants; assay type: cell-based, human; details: ISO 24 h
# How it was run: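 UMUC3 cells stably transfected with GFP or GFP-Cyclin D1 constructs were treated with test compound for 24 h. Cells were lysed in 10 mM Tris-HCl (pH 7.4), 1% SDS, 1 mM Na3VO4, and protein was quantified by DC assay. Blots were probed with primary antibodies and an AP-conjugated secondary, with ECF detection.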
# [8] = system: SP1 protein expression in UMUC3 cells; assay: Western blotting of cytoplasmic and nuclear extracts for transcription factors; assay type: cell-based, human; details: UMUC3, 5 μM ISO, 12 h
# How it was run: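 UMUC3 cells in 10-cm dishes were treated with 0.1% DMSO or 5 μM test compound for 12 h. Cytoplasmic and nuclear fractions were prepared with a nuclear/cytosol fractionation kit and stored at −80°C. Immunoblots used an AP-conjugated secondary with ECF detection and GAPDH as loading control. Nuclear SP1 was quantified by scanning relative to C-Jun (n=3).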
# [9] = system: human bladder cancer cells; details: cited from earlier work
# UMUC3 cells [10] = assay: Cell morphology observation; assay type: cell-based, human; details: UMUC3, 20 μM ISO, 24 hours
# [11] = system: Cyclin D1 protein expression in UMUC3 cells; assay: Western blotting of Cyclin D1 and cell cycle regulators; assay type: cell-based, human
# [12] = system: UMUC3(GFP-Cyclin D1) cells; assay: Cell cycle analysis by flow cytometry in stable transfectant; assay type: cell-based, human; details: ISO 24 h, control 51.01%
# [13] = system: UMUC3 (GFP) and UMUC3 (GFP-Cyclin D1) cells; assay: Anchorage-independent growth in soft agar, stable transfectants; assay type: cell-based, human; details: UMUC3 (GFP) vs UMUC3 (GFP-Cyclin D1) in soft agar
# How it was run: as §1
# [14] = system: Cyclin D1 promoter transcriptional activity in UMUC3 cells; assay: Cyclin D1 promoter-driven luciferase reporter assay; assay type: cell-based, human; details: ISO 5μM
# How it was run: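 UMUC3 cells stably carrying a Cyclin D1 promoter-luciferase reporter were seeded at 1×10^4 per well and treated with 5 μM test compound at 80–90% confluence for the indicated times. Luciferase activity read on a microplate luminometer.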
# [15] = system: bovine aortic smooth muscle cells (BASMCs); details: cited from earlier work
# cardiac hypertrophy = details: by anti-oxidative activity; cited from earlier work
# [16] = system: Cyclin D1 protein expression in RT4 cells; assay: Western blotting of Cyclin D1; assay type: cell-based, human; details: low grade RT4 cell line, 24h
# UMUC3 cells [17] = assay: Cell cycle and apoptosis analysis by flow cytometry; assay type: cell-based, human; details: UMUC3, 5 μM ISO; for cells in G0/G1 (growth arrest): control 47.58%
# [18] = system: SP1-dependent transcriptional activity in UMUC3 cells; assay: SP1 luciferase reporter assay; assay type: cell-based, human; details: UMUC3 stable reporter, ISO 5μM, P<0.01
# How it was run: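 A reporter with three consensus SP1 sites was stably co-transfected with pRL-TK and pSuper into UMUC3 cells. Cells were seeded at 1×10^4 per well and, at 80–90% confluence, exposed to 5 μM test compound for various times. Lysis buffer was Tris-phosphate pH 7.8 with EDTA, Triton X-100 and glycerol. Dual-luciferase read-out gave relative SP1 activity (means±SE, three independent experiments).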
# RT4 cells = assay: Cell viability, ATPase activity assay; assay type: cell-based, human; details: read-out: IC50, cell viability; RT4, ISO 5–60 μM, 48 h, n=3
# UMUC3(GFP) cells = assay: Cell cycle analysis by flow cytometry in stable transfectant; assay type: cell-based, human; details: ISO 24 h, control 62.74%
# [19] = system: cyclin d1 mRNA in UMUC3 cells; assay: Semiquantitative RT-PCR; assay type: cell-based, human; details: UMUC3, concentration- and time-dependent (24 h; 5 μM time course)
# How it was run: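 UMUC3 cells treated with test compound at the indicated concentrations for 24 h, or at 5 μM for the indicated times. Total RNA isolated with TRIzol and reverse transcribed. Cyclin D1 mRNA measured by semiquantitative RT-PCR against GAPDH, with products run on 2% agarose and stained with ethidium bromide.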
# [20] = mice, 150 mg/kg oral, non-compartmental model
structure (smiles),measurement,setting,value
"COc1cc(/C=C/c2cc(O)cc(O)c2)ccc1O [ISO, Isorhapontigenin]",anchorage-independent growth,UMUC3 cells [1],markedly inhibited anchorage-independent growth
same,cell viability,Cl41 cells,no obvious reduction of cell viability
same,earliest time of significant reduction of Cyclin D1 expression,"[2]; RT112, 5 μM ISO",6 h
same,Cyclin D1 expression,"[2]; high grade RT112 cell line, 24h",markedly inhibition of Cyclin D1 expression
same,AUC(0-t),[3]; [20],6090 ± 2810 ng·h/mL
same,AUC(0-∞),[3]; [20],6100 ± 2800 ng·h/mL
same,"CLz/F, apparent clearance",[3]; [20],462 ± 172 mL/min/kg
same,"MRT(0-t), mean residence time",[3]; [20],0.70 ± 0.20 h
same,"t1/2z, terminal half-life","[3]; mice, 150 mg/kg oral, non-compartmental model, 150 mg/kg",1.7 h and 1.72 ± 0.27 h
same,"Caverage ± SD, serum ISO concentration",[3]; 0.033 h,6800 ± 2100 ng/mL
same,"Caverage ± SD, serum ISO concentration",[3]; 0.083 h,10740 ± 3520 ng/mL
same,"Caverage ± SD, serum ISO concentration",[3]; 0.170 h,12350 ± 4790 ng/mL
same,"Caverage ± SD, serum ISO concentration",[3]; 0.250 h,9230 ± 4840 ng/mL
same,"Caverage ± SD, serum ISO concentration",[3]; 0.500 h,6220 ± 3600 ng/mL
same,"Caverage ± SD, serum ISO concentration",[3]; 0.750 h,830 ± 800 ng/mL
same,"Caverage ± SD, serum ISO concentration",[3]; 1.000 h,290 ± 240 ng/mL
same,"Caverage ± SD, serum ISO concentration",[3]; 1.500 h,280 ± 140 ng/mL
same,"Caverage ± SD, serum ISO concentration",[3]; 2.000 h,170 ± 120 ng/mL
same,"Caverage ± SD, serum ISO concentration",[3]; 4.000 h,30 ± 10 ng/mL
same,Cyclin D1 expression,[4],marginal induction of Cyclin D1
same,SP1 binding to Cyclin D1 promoter region −92~+27,[5],this binding was impaired
same,cell proliferation,"UMUC3 cells [6]; UMUC3, 5 μM ISO",inhibition of cell proliferation
same,IC50,"UMUC3 cells [6]; read-out: IC50, cell viability, UMUC3, ISO 5–60 μM, 48 h, n=3",22.4 ± 3.3 µM
same,endogenous Cyclin D1 vs exogenous GFP-Cyclin D1 protein expression,[7],only downregulated endogenous Cyclin D1 protein expression
same,SP1 protein expression,[8],only downregulated SP1 protein expression
same,"expression, activation or nuclear translocation of C-FOS, P-C-JUN(ser 73), P-C-JUN(ser63), C-JUN, HSF-1, P-ATFII, P-NF-κB p65, NF-κB p65",[8],did not show any observable inhibition
same,apoptosis,"[9]; UMUC3 and other invasive BC cells, 20μM",induced apoptosis
same,cytotoxic effect,"[9]; human bladder cancer cell lines, concentration lower than 20 μM",do not show cytotoxic effect
same,anchorage-independent growth,"[9]; human bladder cancer cells, 20~60 μM",significant inhibitory effect on anchorage-independent growth
same,morphologic changes,UMUC3 cells [10],"shrinkage, rounding, detachment and membrane blebbing"
same,earliest time of significant reduction of Cyclin D1 expression,"[11]; UMUC3, 5 μM ISO",6 h
same,Cyclin B1 expression,"[11]; UMUC3, 5 μM ISO, 24 h",slightly reduced
same,"expression of Cyclin A, Cyclin E, Cyclin B1, CDK4, CDK6, P53, P27, P21","[11]; UMUC3, different concentrations of ISO, 24 hours",did not show observable inhibition
same,Cyclin D1 protein expression,"[11]; UMUC3, different concentrations of ISO, 24 hours, vs DMSO",concentration-dependent reduction of Cyclin D1 protein expression
same,cells in G0/G1 (growth arrest),[12],54.61%
same,inhibition of anchorage-independent growth,[13],reversed by ectopic expression of GFP-Cyclin D1
same,"Cyclin D1 transcription, SP1 mutant reporter",[14]; UMUC3/SP1mut-Cyclin D1-Luc transfectant,did not shown a significant inhibition of Cyclin D1 transcription
same,"Cyclin D1 transcription, WT reporter",[14]; UMUC3/WT Cyclin D1-Luc transfectant,inhibited Cyclin D1 transcription
same,Cyclin D1 promoter transcriptional activity,"[14]; UMUC3 stable reporter, time-dependent, P<0.01",marked inhibition of Cyclin D1 promoter transcriptional activity
same,oxLDL-induced proliferation and mitogenesis,[15],inhibitory effect
same,cardiac hypertrophy,cardiac hypertrophy,inhibits cardiac hypertrophy
same,Cyclin D1 expression,[16],slight inhibition
same,apoptotic cells,UMUC3 cells [17],did not induce any increases of apoptotic cells
same,cells in G0/G1 (growth arrest),UMUC3 cells [17]; 12h,57.98%
same,cells in G0/G1 (growth arrest),UMUC3 cells [17]; 24h,62.62%
same,SP1-dependent transcriptional activity,[18],dramatically inhibition of SP1-dependent transcriptional activity
same,IC50,RT4 cells,38.6 ± 2.9 µM
same,cells in G0/G1 (growth arrest),UMUC3(GFP) cells,74.60%
same,cyclin d1 mRNA,[19],marked reduction of cyclin d1 mRNA
